Laboratory results published in publication PMC5557381 (European journal of medicinal chemistry, 2015).

Tests used:
[1] = test system: MH-14 cells carrying stably replicating HCV sub genomic replicon gt 1b; test: HCV RNA by quantitative RT-PCR in reporter free MH-14 cells; type: cell-based, Hepatitis C virus genotype 1b; settings: Hepatitis C virus, GT1B, MH14, read-out: EC50, HCV RNA in MH-14 cells
[2] = target: HCV NS5B polymerase (NS5BCΔ21) (Hepatitis C virus genotype 1b, UniProt Q9WMX2); test: NS5B RdRp primer-dependent elongation assay; type: biochemical; settings: 50 µM, preliminary assay, data not shown
HCV NS3 helicase (NS3h) = HCV NS3 helicase (NS3h) (Hepatitis C virus genotype 1b, UniProt Q9WMX2); test: Molecular beacon based NS3 helicase assay; type: biochemical; settings: concentrations as high as 500 µM, data not shown
[3] = test system: HCV IRES mediated translation; test: HCV IRES mediated translation dual luciferase reporter assay in Huh7.5 cells; type: cell-based, Hepatitis C virus; settings: data not shown
cyclooxygenase-2 = test: Host-factor reporter assay pCOX-2-FLuc in MH-14 cells; type: cell-based; settings: 5, 10 and 25 µM, 48 h
Procedure, shortened: (§1)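 MH-14 hepatoma cells stably carrying an HCV gt 1b subgenomic replicon were transfected with 300 ng of the gene-specific luciferase reporter plasmid. At 16 h post-transfection, cells were exposed to test compound or to DMSO as control for 48 h. Luciferase activity was then read, with transfection efficiency normalised to Renilla luciferase expression.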

heme oxygenase-1 = test: Host-factor reporter assay pHO-1-Luc in MH-14 cells; type: cell-based; settings: 5, 10 and 25 µM, 48 h
Procedure, shortened: as §1

[4] = test system: interferon-stimulated response element; test: Host-factor reporter assay pISRE-Luc in MH-14 cells; type: cell-based; settings: 5, 10 and 25 µM, 48 h
Procedure, shortened: as §1

[5] = test system: anti-oxidant response element; test: Host-factor reporter assay p3xARE-Luc in MH-14 cells; type: cell-based; settings: 5, 10 and 25 µM, 48 h
Procedure, shortened: as §1

In the case of `c1ccc(Cn2c(-c3ccccc3)cc3c2CCCC3)cc1` [Compound 39], the EC50 [1] is reported as 3.13 µM, the “Inhibition of NS5B RdRp activity” value [2] is reported as “no effect” and the “Inhibition of NS3 helicase unwinding of a DNA substrate” value (HCV NS3 helicase (NS3h)) is reported as “no effect”. The “Effect on HCV IRES mediated translation” value [3] was “no effect”, the “Effect on cyclooxygenase-2 reporter” value (cyclooxygenase-2) was “no effect” and the “Effect on heme oxygenase-1 reporter” value (heme oxygenase-1) was “no effect”. The “Effect on interferon-stimulated response element reporter” value [4] was “no effect” and the “Effect on anti-oxidant response element reporter” value [5] was “no effect”.
